Tests used:
[1] = target: T1, hM1 (Homo sapiens, UniProt P11229); test: Calcium mobilization PAM assay in hM1-CHO cells with EC20 acetylcholine; type: cell-based; details: PAM mode
T1 sequence (P11229 1-460): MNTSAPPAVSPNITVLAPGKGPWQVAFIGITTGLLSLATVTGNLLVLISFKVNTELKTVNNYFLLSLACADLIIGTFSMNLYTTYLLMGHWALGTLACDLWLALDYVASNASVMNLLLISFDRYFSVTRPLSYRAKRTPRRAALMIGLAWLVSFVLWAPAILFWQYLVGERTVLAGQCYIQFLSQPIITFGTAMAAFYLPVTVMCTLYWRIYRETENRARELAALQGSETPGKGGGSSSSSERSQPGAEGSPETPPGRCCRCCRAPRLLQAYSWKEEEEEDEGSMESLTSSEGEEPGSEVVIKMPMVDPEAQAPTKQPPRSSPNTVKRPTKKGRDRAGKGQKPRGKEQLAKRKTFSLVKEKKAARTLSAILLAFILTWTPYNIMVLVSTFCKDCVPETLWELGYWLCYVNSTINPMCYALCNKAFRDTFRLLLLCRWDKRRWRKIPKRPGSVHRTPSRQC

[2] = target: T2, hM4 (Homo sapiens, UniProt P08173); test: Calcium mobilization PAM selectivity assay, hM4; type: cell-based
T2 sequence (P08173 1-479): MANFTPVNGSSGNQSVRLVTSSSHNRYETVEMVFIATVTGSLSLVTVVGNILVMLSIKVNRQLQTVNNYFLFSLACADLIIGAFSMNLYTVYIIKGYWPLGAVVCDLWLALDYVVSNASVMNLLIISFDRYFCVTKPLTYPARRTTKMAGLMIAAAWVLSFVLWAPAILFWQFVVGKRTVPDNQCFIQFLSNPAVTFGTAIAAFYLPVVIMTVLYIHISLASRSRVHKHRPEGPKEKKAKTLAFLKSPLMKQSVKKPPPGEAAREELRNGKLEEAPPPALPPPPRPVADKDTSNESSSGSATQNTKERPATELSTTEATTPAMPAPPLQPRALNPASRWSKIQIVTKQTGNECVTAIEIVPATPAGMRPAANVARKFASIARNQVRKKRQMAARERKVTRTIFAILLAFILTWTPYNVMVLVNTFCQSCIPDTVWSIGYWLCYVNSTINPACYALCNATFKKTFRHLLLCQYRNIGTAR

[3] = target: T1, hM1; test: Calcium mobilization agonist mode in hM1-CHO cells, no exogenous ACh; type: cell-based; details: no exogenous acetylcholine
Summary of the method: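 Calcium mobilization in CHO cells expressing human M1, run without added acetylcholine to measure direct agonist activity and derive agonist EC50. Values are means of one to three independent experiments, each run in triplicate.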

[4] = Predicted hepatic clearance, human; type: in vitro ADME
[5] = Predicted hepatic clearance, rat; type: in vitro ADME

Row | hM1 activity (in words) [1] | EC50 [2] [µM] | hM1 agonist activity [3] | hClhep [4] [mL/min/kg] | rClhep [5] [mL/min/kg] | Structure (SMILES)
1 |  | > 10 | devoid of any hM1 agonist activity | 10.4 | 43 | Cn1cc2cc(-c3ccc(CN4Cc5ncsc5C4=O)c(F)c3)ccc2n1 [Compound 8b]
2 | inactive |  |  |  |  | Cn1cc2c(-c3cc(F)c(CN4Cc5ncoc5C4=O)c(F)c3)cccc2n1 [Compound 12a]

Continued, compound first:

Row | Structure (SMILES) | hM1 activity (in words) [1] | EC50 [2] [µM] | hM1 agonist activity [3] | hClhep [4] [mL/min/kg] | rClhep [5] [mL/min/kg]
3 | Cn1cc2c(-c3cc(F)c(CN4Cc5nc[nH]c5C4=O)c(F)c3)cccc2n1 [Compound 8a] | inactive |  |  |  | 
4 | Cn1cc2c(-c3cc(F)c(CN4Cc5ocnc5C4=O)c(F)c3)cccc2n1 [Compound 12b] | inactive |  |  |  | 
5 | Cn1cc2c(-c3cc(F)c(CN4Cc5cnn(CC6CCCO6)c5C4=O)c(F)c3)cccc2n1 (stereo not drawn) [Compound 20a] |  | > 10 | devoid of any hM1 agonist activity | 18.6 | 58.7
6 | Cc1[nH]cc2c1C(=O)N(Cc1c(F)cc(-c3cccc4nn(C)cc34)cc1F)C2 [Compound 25a] | inactive |  |  |  | 

Reference: article PMC8349895 (Bioorganic & medicinal chemistry letters, 2021)
